# Reference: article PMC7126824 (European Journal of Medicinal Chemistry, 2011)
# Read-outs that look alike come from different tables or passages of the source.
# Tests used:
# [1] = system: CEM (human lymphocyte) cells; experiment: Cytostatic activity: inhibition of tumor cell proliferation; assay type: cell-based; conditions: read-out: IC50 (50% inhibitory concentration)
# Summary of the method: (§1)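 Exponentially growing tumour cells were seeded in 96-well plates with a range of test-compound concentrations: CEM lymphocytes at 75,000 cells/well for 3 days, HeLa cervix carcinoma cells at 20,000 cells/well for 4 days. Viable cells were counted with a Coulter counter. The 50% value is the concentration inhibiting tumour cell proliferation by 50%.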
# [2] = system: MDCK, HEL, CrFK, HeLa and CEM cells; experiment: Cytostatic activity over the cell culture panel of Table 4; assay type: cell-based; conditions: read-out: IC50, range over the cell cultures
# [3] = system: HeLa (human cervix carcinoma) cells; experiment: Cytostatic activity: inhibition of tumor cell proliferation; assay type: cell-based; conditions: read-out: IC50 (50% inhibitory concentration)
# Summary of the method: as §1
# [4] = system: HEL (human lung fibroblast) cells; experiment: Cytostatic activity: inhibition of cell proliferation; assay type: cell-based; conditions: read-out: IC50 (50% inhibitory concentration)
# HCMV AD-169 strain = experiment: Antiviral assay: inhibition of virus-induced cytopathicity in HEL cell cultures; assay type: cell-based, human cytomegalovirus; conditions: Human betaherpesvirus 5, AD169, HEL, read-out: EC50 against HCMV AD-169 strain
# HCMV Davis strain = experiment: as above; assay type: cell-based, human cytomegalovirus; conditions: Human betaherpesvirus 5, HEL, read-out: EC50 against HCMV Davis strain
smiles,measurement,setting,value
"N.N.[Cl][Pt][Cl] [cisplatinum, reference compound]",IC50,[1]; CEM cells,2.2 µM
"S=C(NN=Cc1ccc(Cl)s1)Nc1ccccc1 [Compound 2, 5-Chlorothiophene-2-carboxaldehyde-N(4)phenyl thiosemicarbazone]",IC50,[2],7.1 to 57.8 µM
same,IC50,[3],7.1 µM
same,IC50,"[1]; Homo sapiens, CCRF-CEM",10 µM
same,IC50,[4],10.4 µM
Nc1nc(O)c2ncn(COC(CO)CO)c2n1 [ganciclovir],EC50,HCMV AD-169 strain,5 µM
same,EC50,HCMV Davis strain,3.4 µM
